SR-BI HDL uptake: inhibitors of mouse SR-BI mediated HDL lipid uptake; inhibition, % at 12.5 µM; ldlA[mSR-BI] CHO cells, DiI-HDL uptake fluorescence, 3 h; Q61009; hit rate 0.96% among 320,000;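 active = mean replicate inhibition of at least 70% and a set share of replicates each scoring 70 or more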;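 note: 0% = median of neutral control wells and 100% = median of positive control wells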
Target sequence (Q61009 whole entry, looked up): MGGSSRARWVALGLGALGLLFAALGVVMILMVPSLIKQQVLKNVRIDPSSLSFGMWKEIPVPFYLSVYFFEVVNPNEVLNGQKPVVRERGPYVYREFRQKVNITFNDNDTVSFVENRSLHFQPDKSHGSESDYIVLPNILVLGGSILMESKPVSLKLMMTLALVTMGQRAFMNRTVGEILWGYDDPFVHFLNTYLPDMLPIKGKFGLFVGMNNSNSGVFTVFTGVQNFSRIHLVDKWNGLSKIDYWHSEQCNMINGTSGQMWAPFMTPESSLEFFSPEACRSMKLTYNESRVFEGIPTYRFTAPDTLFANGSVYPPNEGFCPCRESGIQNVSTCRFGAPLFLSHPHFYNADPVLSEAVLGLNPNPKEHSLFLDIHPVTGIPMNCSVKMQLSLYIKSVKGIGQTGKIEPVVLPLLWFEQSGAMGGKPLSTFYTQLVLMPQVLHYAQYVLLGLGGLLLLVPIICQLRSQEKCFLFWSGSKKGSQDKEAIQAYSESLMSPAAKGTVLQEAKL
UBC13 polyUb: blocks human UBC13 polyubiquitin chain formation | P61088 | TR-FRET | inhibition, % at 20 µM | hit rate 0.47% among 330,000; in the data active = inhibition above about 45%, passing the limit was not always enough
Neddylation inh: cullin neddylation inhibition; inhibition, % at 25 µM; hit rate 0.58% among 360,000; AID 651699; TR-FRET cullin neddylation, biochemical; P61081+Q13564; in the data active = inhibition above about 36%
SR-BI uptake up: enhances SR-BI lipid uptake from DiI-HDL; CHO ldlA[mSR-BI] cells, DiI-HDL uptake fluorescence, 3 h; 100 = double the neutral-control signal; activation, % at 12.5 µM; AID 504775; hit rate 0.096% among 320,000;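 active = mean replicate activation of at least 60% and every replicate at or above 60%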;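 note: 0% = median plate neutral-control signal and 100% = twice that signal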
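System: CHO ldlA[mSR-BI] cells / Medium: HEPES-buffered (25 mM, pH 7.4) F12 plus 0.5% BSA / Probe or stimulus: labelled HDL, 10 µg/mL / Doses: single compound concentration, delivered by pin transfer / Schedule: 3 h, 37 °C / Measured by: DiI fluorescence, bottom read / Measure: cell-associated DiI fluorescence as measure of HDL uptake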
* = called active by the depositor. An excerpt weighted towards active compounds, which were near 1.9% of everything screened.

Screening O=C(NNC1=C(C(=O)C(F)(F)F)CCC1)c1ccccc1O returned SR-BI HDL uptake 150*, UBC13 polyUb -27, Neddylation inh -8 and SR-BI uptake up -150.
For COc1ccccc1/C=C/C=N/n1c(-c2n[nH]c3c2CCC3)n[nH]c1=S the results were UBC13 polyUb -9 and Neddylation inh 0.
Screening CCOC(=O)N1CCN(C(=O)c2cc3c(=O)n4cccc(C)c4nc3s2)CC1 returned SR-BI HDL uptake -20, UBC13 polyUb 9 and SR-BI uptake up 20.
For Cc1ccc(C(=O)Nc2ccc(C(=O)N/N=C/c3c[nH]c4ccccc34)cc2)cc1 the results were SR-BI HDL uptake 94*, UBC13 polyUb 6 and SR-BI uptake up -94.
For CC1CCCCC1NC(=O)C1CCC(CNS(=O)(=O)c2cccc3cccnc23)CC1 (stereo not given) the results were SR-BI HDL uptake 1, UBC13 polyUb -6, Neddylation inh -1 and SR-BI uptake up -1.
For COc1cc(C(=O)N2CCCc3ccccc32)cc(OC)c1OC the results were SR-BI HDL uptake 30, UBC13 polyUb 3, Neddylation inh -6 and SR-BI uptake up -30.
Screening O=C(Nc1ccc(N2CCCCC2)c(Cl)c1)c1ccc(N2CCOCC2)c([N+](=O)[O-])c1 returned SR-BI HDL uptake 87*, UBC13 polyUb -7, Neddylation inh -10 and SR-BI uptake up -87.
For C#CCOCCOCCOCCNc1nc(N2CCN(C(=O)[C@H](CCCCN)n3cc([C@@H](N)CO)nn3)CC2)nc(N2CCN(C(=O)[C@H](Cc3cc4ccccc4[nH]3)n3cc([C@@H](N)CC(C)C)nn3)CC2)n1 the results were UBC13 polyUb 100*.
O=C(CCc1ccccc1)NNC(=O)c1cc(Cl)ccc1O was read as SR-BI HDL uptake 115*, UBC13 polyUb 2 and SR-BI uptake up -115.
Screening Cc1c(OC(C)C(=O)NCCN2CCOCC2)ccc2c3c(c(=O)oc12)CCCC3 (stereo not given) returned SR-BI HDL uptake 7, UBC13 polyUb 4, Neddylation inh 41* and SR-BI uptake up -7.
For COc1cccc(/C=N/n2c(=S)n(C)c3ccccc32)c1OC the results were SR-BI HDL uptake 16, UBC13 polyUb 4, Neddylation inh 2 and SR-BI uptake up -16.
Screening Cc1cc(=O)[nH]c(N/N=C/c2ccc(Cl)cc2Cl)n1 returned SR-BI HDL uptake 0, UBC13 polyUb -5, Neddylation inh 16 and SR-BI uptake up 0.
For CC1=C(C(=O)N(C(C)C)C(C)C)CC(CC(=O)NCCCN(C)C)C(=O)N1CCCN1CCCC1=O (stereo not given) the results were Neddylation inh 2.
For CCCNC(=O)c1cc(C2CCCN(C(=O)C3CC3)C2)on1 (stereo not given) the results were Neddylation inh -2.
`COc1ccc(O)c(C(=O)c2coc(=N)c(C(=O)Nc3ccc(SC(F)F)cc3)c2)c1` gave SR-BI HDL uptake 76*, UBC13 polyUb 20, Neddylation inh -14 and SR-BI uptake up -76.
Screening Oc1ccc(F)c(CN2CCN(c3ncc(Cc4ccccc4)cn3)CC2)c1 returned Neddylation inh 5.
COc1ccc(NC(=O)C(NC(=O)Cc2cccs2)c2ccc(C)cc2)cc1 (stereo not given) was read as SR-BI HDL uptake -65, UBC13 polyUb -6, Neddylation inh 0 and SR-BI uptake up 65*.
CCOC(=O)c1sc(-c2ccccc2)cc1NC(=O)Nc1ccc([N+](=O)[O-])cc1 was read as SR-BI HDL uptake 78*, UBC13 polyUb 8, Neddylation inh -2 and SR-BI uptake up -78.
`COc1ccc(C(=O)NNC(=O)c2ccc3ccccc3c2)cc1` gave SR-BI HDL uptake 12, Neddylation inh -8 and SR-BI uptake up -12.
Cn1cc(C(=O)N/N=C/C2=C(N3CCOCC3)C(=C\c3ccccc3)/CC2)ccc1=O was read as SR-BI HDL uptake 47, UBC13 polyUb 0, Neddylation inh 12 and SR-BI uptake up -47.
`CC(C)CC1NC(=O)N(CC(=O)Nc2ccc(OCc3ccccc3)cc2)C1=O` (stereo not given) gave SR-BI HDL uptake 9, UBC13 polyUb 7, Neddylation inh 5 and SR-BI uptake up -9.
CCN(CC)c1ccc(C(=O)N/N=C/c2ccccc2OC(F)F)cc1 was read as SR-BI HDL uptake 86*, UBC13 polyUb -18 and SR-BI uptake up -86.
`O=C(NCCc1ccc(F)cc1)c1ccc(Cl)c(S(=O)(=O)N2CCOCC2)c1` gave SR-BI HDL uptake 7, UBC13 polyUb -4, Neddylation inh 15 and SR-BI uptake up -7.
COC(=O)c1cc(S(=O)(=O)N2c3ccccc3CC2C)cn1C (stereo not given) was read as SR-BI HDL uptake 5, UBC13 polyUb 6, Neddylation inh 2 and SR-BI uptake up -5.
`CC(C)COC(=O)COc1cc(Cl)c(Cl)cc1Cl` gave UBC13 polyUb 11.
`CCCCNc1c(-c2cccc(-c3ccc(OC)cc3)c2)nc2ccc(C)cn12` gave SR-BI HDL uptake 44, UBC13 polyUb 35 and SR-BI uptake up -44.
Screening COc1ccc(-c2nc3c(Cl)cc(C(F)(F)F)cn3c2Cc2cccc(F)c2)cc1OC returned Neddylation inh -40.
Screening Cc1c(C2Nc3ccccc3NC3=C2C(=O)CC(C)(C)C3)cnn1C (stereo not given) returned SR-BI HDL uptake -1, UBC13 polyUb -29, Neddylation inh -17 and SR-BI uptake up 1.
Screening Cc1ccc(S(=O)(=O)N2CCOCC2)cc1NC(=O)CSc1nnnn1C returned UBC13 polyUb 0 and Neddylation inh 0.
`COc1ccc(/C=N/NC(=O)c2ccc(Br)cc2)c(OC)c1` gave SR-BI HDL uptake 83*, UBC13 polyUb -3, Neddylation inh 19 and SR-BI uptake up -83.
CN(c1ccc(C(=O)N2CCN(Cc3ccccc3)CC2)cc1)S(=O)(=O)c1ccc(Cl)cc1 was read as SR-BI HDL uptake 79*, UBC13 polyUb 2, Neddylation inh 0 and SR-BI uptake up -79.
O=C(/C=C/c1ccc(S(=O)(=O)N2CCOCC2)cc1)Nc1cc(F)ccc1F was read as SR-BI HDL uptake 36, UBC13 polyUb -3, Neddylation inh -24 and SR-BI uptake up -36.
Screening CCOc1cc(/C=C/c2nc3ccccc3s2)ccc1OCC(=O)N1CCOCC1 returned SR-BI HDL uptake 78*, UBC13 polyUb 25, Neddylation inh 48* and SR-BI uptake up -78.
Screening Cc1cc(C(=O)O)ccc1-c1ccc(/C=C2\NC(=O)N(Cc3ccc(F)cc3)C2=O)o1 returned UBC13 polyUb -6.
CC(NC(=O)COC(=O)c1cc([N+](=O)[O-])ccc1N1CCOCC1)c1ccc(F)cc1 (stereo not given) was read as SR-BI HDL uptake 32, UBC13 polyUb -8, Neddylation inh -24 and SR-BI uptake up -32.
`COc1cc(/C=N/NC(N)=S)ccc1OC(=O)c1ccc(C)cc1` gave SR-BI HDL uptake 74*, UBC13 polyUb -3, Neddylation inh -4 and SR-BI uptake up -74.
For COc1ccc(C)cc1NC(=O)CCc1c(C)nn(-c2ccc(N3CCCCC3)nn2)c1C the results were SR-BI HDL uptake 71*, UBC13 polyUb -15, Neddylation inh -7 and SR-BI uptake up -71.
For O=C1C=C(C#Cc2ccc(Oc3ccccc3)cc2)C[C@@H](c2ccc(F)cc2)C1 the results were Neddylation inh -37.
